Activity calls are given as the source filed them. The calls are words filed in the database; no cut-off is given here. Bounds are passed on as bounds.

The record followed here is ChEMBL document CHEMBL2384966, “Probes for narcotic receptor mediated phenomena. 47. Novel C4a- and N-substituted-1,2,3,4,4a,9a-hexahydrobenzofuro[2,3-c]pyridin-6-ols” (Bioorg Med Chem, 2013).

The species entered for assay [1] is Homo sapiens. Kind of assay: Selectivity ratio of Ki for human recombinant kappa opioid receptor to Ki for human recombinant delta opioid receptor.
Assay [2] is filed under the species Homo sapiens. Kind of assay: Selectivity ratio of Ki for human recombinant kappa opioid receptor to Ki for human recombinant mu opioid receptor.
The species named for assay [3] is Homo sapiens. Kind of assay: Selectivity ratio of Ki for human recombinant mu opioid receptor to Ki for human recombinant delta opioid receptor.
The target of assay [4] is T1, Delta-type opioid receptor (Homo sapiens, UniProt P41143). The experiment in a line: Antagonist activity at human recombinant delta opioid receptor expressed in mouse/rat NG108-15 cell membranes assessed as inhibition of SNC80-induced [35S]GTPgammaS binding by liquid scintillation counting analysis. The assay is classed as functional.
T1 sequence (P41143 whole entry): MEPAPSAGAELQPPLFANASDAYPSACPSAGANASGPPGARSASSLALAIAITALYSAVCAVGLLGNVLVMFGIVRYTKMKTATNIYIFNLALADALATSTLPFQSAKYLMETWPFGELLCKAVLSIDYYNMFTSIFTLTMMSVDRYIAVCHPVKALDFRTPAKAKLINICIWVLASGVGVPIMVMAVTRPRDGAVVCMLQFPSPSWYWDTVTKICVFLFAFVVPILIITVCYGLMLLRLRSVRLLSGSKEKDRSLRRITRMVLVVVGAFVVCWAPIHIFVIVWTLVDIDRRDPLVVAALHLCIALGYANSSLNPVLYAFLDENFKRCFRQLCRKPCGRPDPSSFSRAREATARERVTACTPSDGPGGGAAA
In assay [5] the target is T2, Mu-type opioid receptor (Homo sapiens, UniProt P35372). Kind of assay: Binding affinity to mu opioid receptor (unknown origin).
T2 sequence (P35372 whole entry): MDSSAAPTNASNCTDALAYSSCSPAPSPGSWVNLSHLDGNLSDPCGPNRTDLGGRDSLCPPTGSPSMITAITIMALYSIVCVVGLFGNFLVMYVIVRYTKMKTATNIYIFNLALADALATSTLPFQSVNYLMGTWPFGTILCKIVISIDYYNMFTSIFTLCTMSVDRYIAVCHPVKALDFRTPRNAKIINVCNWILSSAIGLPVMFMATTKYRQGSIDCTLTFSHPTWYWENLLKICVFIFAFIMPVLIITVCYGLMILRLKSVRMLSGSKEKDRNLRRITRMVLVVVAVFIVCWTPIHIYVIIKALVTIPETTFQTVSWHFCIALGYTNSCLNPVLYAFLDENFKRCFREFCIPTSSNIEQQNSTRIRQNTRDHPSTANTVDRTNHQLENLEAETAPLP
The target of assay [6] is T1, Delta-type opioid receptor. The experiment in a line: Partial agonist activity at human recombinant delta opioid receptor expressed in mouse/rat NG108-15 cell membranes assessed as stimulation of [35S]GTPgammaS binding after 3 hrs by liquid scintillation counting analysis relative to SNC80. The assay is classed as functional. The method, boiled down: (§1)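 DOR function measured in NG108-15 neuroblastoma-glioma membranes. Incubated with drug, GDP and 50 pM final [35S]GTPγS in 50 mM Tris-HCl pH 7.4, 100 mM NaCl, 10 mM MgCl2, 1 mM EDTA, 1 mM DTT, 0.1% BSA, 3 h at 25 °C. Unlabelled GTPγS defined nonspecific binding. Bound label collected on GF/B filters and scintillation counted; ED50 and Emax reported.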
Background: GTPγS is a poorly hydrolysed GTP analogue; its binding reports G protein activation.

Assay [7] has as its target T1, Delta-type opioid receptor. Kind of assay: Partial agonist activity at human recombinant delta opioid receptor expressed in mouse/rat NG108-15 cell membranes assessed as stimulation of [35S]GTPgammaS binding after 3 hrs by liquid scintillation counting analysis. The assay is classed as functional. The method, boiled down: as §1
Assay [8] addresses T1, Delta-type opioid receptor. The experiment in a line: Displacement of [3H]DADLE from human recombinant delta opioid receptor expressed in CHO cell membranes after 2 hrs by liquid scintillation counting analysis. The method, boiled down:
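Human DOR stably expressed in CHO cells; washed membranes (~30 µg protein/tube) incubated with ~2 nM [3H]DADLE and 10 drug concentrations in 50 mM Tris-HCl pH 7.4 with protease inhibitors, 2 h at 25 °C. Levallorphan defined nonspecific binding.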
A general note: Loss of bound radioactivity is the signal in a displacement assay; it reports binding, not function.

Assay [9] has as its target T2, Mu-type opioid receptor. The experiment in a line: biochemical. The assay is classed as cell-based, CHO.
Assay [10] concerns the target T3, Kappa-type opioid receptor (Homo sapiens, UniProt P41145). The experiment in a line: Displacement of [3H]U69,593 from human recombinant kappa opioid receptor expressed in CHO cell membranes after 2 hrs by liquid scintillation counting analysis. The assay is classed as cell-based.
Assay [11] addresses T3, Kappa-type opioid receptor. The experiment in a line: Binding affinity to kappa opioid receptor (unknown origin).
Assay [12] deals with T1, Delta-type opioid receptor. Kind of assay: Binding affinity to delta opioid receptor (unknown origin).

T3 sequence (P41145 whole entry): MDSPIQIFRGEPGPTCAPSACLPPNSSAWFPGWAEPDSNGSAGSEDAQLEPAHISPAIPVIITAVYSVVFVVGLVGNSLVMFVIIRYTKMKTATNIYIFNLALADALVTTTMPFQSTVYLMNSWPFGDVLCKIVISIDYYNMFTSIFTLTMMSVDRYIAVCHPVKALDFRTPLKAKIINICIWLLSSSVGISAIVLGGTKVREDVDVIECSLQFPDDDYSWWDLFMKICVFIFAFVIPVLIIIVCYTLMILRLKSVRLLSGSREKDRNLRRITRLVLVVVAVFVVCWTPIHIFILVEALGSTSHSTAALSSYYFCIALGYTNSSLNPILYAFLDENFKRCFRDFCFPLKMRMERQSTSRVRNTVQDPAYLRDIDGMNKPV

As for `CN1CC[C@@]2(C)c3cc(O)ccc3O[C@H]2C1` (relative stereo), the values for the Ratio Ki in the assay listed under Homo sapiens [1], in the assay filed under Homo sapiens [2] and in the assay filed under Homo sapiens [3] were above 0.4, above 10 and 0.04, respectively.

For `CN1CC[C@@]2(CCc3ccc(F)cc3)c3cc(O)ccc3O[C@H]2C1` (relative stereo), the Ratio Ki in the assay listed under Homo sapiens [1] was found to be 22; in the assay listed under Homo sapiens [2], 17; in the assay filed under Homo sapiens [3], 1.3.

As to `Oc1ccc2c(c1)[C@]1(CCc3ccccc3)CCN(CCc3ccccc3C(F)(F)F)C[C@@H]1O2` (relative stereo), the results for the Ratio Ki in the assay listed under Homo sapiens [1], in the assay listed under Homo sapiens [2] and in the assay filed under Homo sapiens [3] were 14, 11 and 1.3, respectively.

For the compound `CN1CC[C@@]2(CCCCCc3ccccc3)c3cc(O)ccc3O[C@H]2C1` (relative stereo), the Ke in [4] is above 200 nM. Also, the Ratio Ki in the assay filed under Homo sapiens [1] worked out at 0.95; in the assay listed under Homo sapiens [2], 3; in the assay filed under Homo sapiens [3], 0.4.

A word on the Ki: it is the equilibrium dissociation constant of an inhibitor or competing ligand from its target. In turn, `CC[C@@]12CCN(CCc3ccccc3)C[C@@H]1Oc1ccc(O)cc12` had an inhibition constant (Ki) on Mu-type opioid receptor [5] of 0.9 nM.

In general, Emax refers to the greatest response seen or fitted, relative to the assay's reference. On to `Oc1ccc2c(c1)[C@]1(CCc3ccccc3)CCN(CCc3ccc(C(F)(F)F)cc3)C[C@@H]1O2` (relative stereo), for which, in assay [6], the Emax worked out at 46%. In addition, in [4], the Ke stood at 827 nM.

Turning to `Oc1ccc2c(c1)[C@]1(CCc3ccccc3)CCN(CCc3ccccc3)C[C@@H]1O2` (relative stereo), the Emax in assay [6] stood at 29%. The Ke in assay [4] stood at 258 nM.

Take `Oc1ccc2c(c1)[C@]1(CCc3ccccc3)CCN(CCc3ccc(F)cc3)C[C@@H]1O2` (relative stereo): in assay [6], the Emax was determined as 29%. In addition, in assay [4], the Ke stood at 213 nM.

For the compound `Oc1ccc2c(c1)[C@]1(CCc3ccccc3)CCN(CCc3ccccc3F)C[C@@H]1O2` (relative stereo), the ED50 entry in assay [7] is “inactive”. In addition, the Ke in [4] was determined as 37 nM.

In the case of `Oc1ccc2c(c1)[C@]1(CCc3ccccc3)CCN(CC3CC3)C[C@@H]1O2` (relative stereo), the ED50 result in assay [7] was “inactive”.

Regarding `CN1CC[C@@]2(Cc3ccccc3)c3cc(O)ccc3O[C@H]2C1` (racemic), the values for the Ki (in assay [8]; at Mu-type opioid receptor [9]; in assay [10]) were 64 nM, 60 nM and 2880 nM, respectively.

Consider `CC[C@@]12CCN(C)C[C@@H]1Oc1ccc(O)cc12` (racemic), for which the Ratio Ki in the assay listed under Homo sapiens [1] is above 23; in the assay filed under Homo sapiens [2] it was above 263; in the assay filed under Homo sapiens [3], 0.09. For the same compound, the Ki was 212 nM in assay [8], 19 nM on Mu-type opioid receptor [9] and above 5000 nM in [10].

Take `CCCC[C@@]12CCN(C)C[C@@H]1Oc1ccc(O)cc12` (relative stereo): the Ratio Ki in the assay filed under Homo sapiens [1] was found to be 9; in the assay filed under Homo sapiens [2], 20; in the assay filed under Homo sapiens [3], 0.5.

In the case of `CN1CC[C@@]2(CCc3ccccc3)c3cc(O)ccc3O[C@H]2C1` (racemic), the results for the Ki (in assay [8]; on Mu-type opioid receptor [9]; in [10]) were 551 nM, 66 nM and 3540 nM, respectively.

`CN1CC[C@@]2(CCc3ccccc3F)c3cc(O)ccc3O[C@H]2C1` (relative stereo): the Ke in [4] was determined as 29 nM.

`CC[C@@]12CCN(CC3CC3)C[C@@H]1Oc1ccc(O)cc12`: the Ki at Mu-type opioid receptor [5] is 4 nM; in assay [11] it was 34 nM; in assay [12] it was 53 nM.

Consider `Oc1ccc2c(c1)[C@]1(CCc3ccccc3)CCN(CCc3cccc(C(F)(F)F)c3)C[C@@H]1O2` (relative stereo), for which the Ke in assay [4] is 455 nM.
